For one assay, the system named is K562. In words: Cytotoxicity against human K562 cells after 4 days by XTT assay. The assay is classed as functional, cell-based. As to conditions: K562, 96 h.
The test system of assay [1] is HeLa. The experiment in a line: Cytotoxicity against human HeLa cells after 4 days by XTT assay. The assay is classed as functional, cell-based. As to conditions: 96 h. The gist of the method:
(§1)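 XTT assay with four-day drug treatment. Cells were plated one day before dosing and drug was added on day 2. XTT was read on day 5 after drug addition by absorbance at 595 nm. Absorbance was converted to percent survival against mock-treated cells to give dose-dependent cytotoxicity. Triplicate sets. HeLa, MDA-MB231 and MDA-MB468 were maintained in DMEM with 10% FBS.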

A further assay has as its system MDA-MB-231. The experiment in a line: Cytotoxicity against human MDA-MB-231 cells after 4 days XTT assay. In kind it is functional, cell-based. As to conditions: MDA-MB-231, 96 h. The gist of the method: as §1
The next assay deals with MDA-MB-468. The experiment in a line: Cytotoxicity against human MDA-MB-468 cells after 4 days by XTT assay. In kind it is functional, cell-based. As to conditions: MDA-MB-468, 96 h. The essentials: as §1
(In general: Tetrazolium dyes change colour on reduction, which living cells bring about.)

The target in assay [2] is T1, Kinetochore protein NDC80 homolog (Homo sapiens) (UniProt O14777).
T1 sequence (whole entry): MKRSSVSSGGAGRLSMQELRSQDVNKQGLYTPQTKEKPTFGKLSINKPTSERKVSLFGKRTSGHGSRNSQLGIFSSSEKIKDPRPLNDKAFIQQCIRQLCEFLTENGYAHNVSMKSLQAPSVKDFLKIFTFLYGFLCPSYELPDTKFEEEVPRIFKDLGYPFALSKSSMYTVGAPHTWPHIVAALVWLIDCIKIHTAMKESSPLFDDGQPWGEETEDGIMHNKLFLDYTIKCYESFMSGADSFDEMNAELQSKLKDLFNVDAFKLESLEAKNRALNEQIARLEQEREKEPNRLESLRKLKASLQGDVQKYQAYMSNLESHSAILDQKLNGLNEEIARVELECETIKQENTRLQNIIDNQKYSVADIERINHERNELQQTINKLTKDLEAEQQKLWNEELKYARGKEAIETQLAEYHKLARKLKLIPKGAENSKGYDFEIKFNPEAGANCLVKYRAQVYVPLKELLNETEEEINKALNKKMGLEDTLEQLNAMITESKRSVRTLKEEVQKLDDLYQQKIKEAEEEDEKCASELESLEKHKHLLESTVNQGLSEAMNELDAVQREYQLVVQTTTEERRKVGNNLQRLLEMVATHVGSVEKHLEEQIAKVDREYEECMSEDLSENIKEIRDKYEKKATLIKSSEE
In words: Binding affinity to Hec1 in human HeLa cell extract by affinity pulldown assay. In kind it is cell-free. The essentials:
(§2)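 Compounds were conjugated to affi-gel matrix. HeLa cell extract was incubated with control or compound-conjugated matrices and the precipitates were washed thoroughly. Bound proteins were resolved by SDS-PAGE and Western blotted for Hec1 and Nek2. Whole cell extract served as input, in duplicates.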

Assay [3] concerns HeLa. The experiment in a line: Cell cycle arrest in human HeLa cells assessed as accumulation at subG1 phase at 2.5 uM after 72 hrs by FACS analysis. The assay is classed as functional. The essentials:
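HeLa cells were treated with compound at 2.5 μM, with buffer as mock control. Phase contrast images were taken at various time points to assess dying-cell morphology such as membrane bubbling. Cell cycle profiling was done by FACS at 72 h.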
(A flow cytometer gives signals particle by particle.)

Assay [4] relates to HeLa. In words: Anticancer activity against human HeLa cells assessed as reduction of Nek2 level at 25 uM by Western blot assay. In kind it is functional, cell-based. On the technique in general: Immunoblotting shows a protein as a band on a membrane.
The target in assay [5] is T2, Serine/threonine-protein kinase Nek2 (Homo sapiens) (UniProt P51955).
T2 sequence (whole entry): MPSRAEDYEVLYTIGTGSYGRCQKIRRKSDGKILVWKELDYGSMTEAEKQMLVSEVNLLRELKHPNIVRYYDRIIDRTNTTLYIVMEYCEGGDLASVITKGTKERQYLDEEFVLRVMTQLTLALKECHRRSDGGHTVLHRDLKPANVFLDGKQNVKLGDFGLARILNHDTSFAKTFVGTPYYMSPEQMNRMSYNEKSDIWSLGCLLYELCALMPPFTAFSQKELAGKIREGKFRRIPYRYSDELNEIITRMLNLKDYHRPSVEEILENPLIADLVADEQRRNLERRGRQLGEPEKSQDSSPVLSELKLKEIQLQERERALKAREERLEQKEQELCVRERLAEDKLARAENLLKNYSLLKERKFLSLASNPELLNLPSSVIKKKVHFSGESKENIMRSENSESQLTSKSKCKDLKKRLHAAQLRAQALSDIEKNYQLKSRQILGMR
The experiment in a line: Binding affinity to NeK2 in human HeLa cell extract by affinity pulldown assay. In kind it is cell-free. The gist of the method:
as §2

The text below walks through data of ChEMBL document CHEMBL1152785, “Synthesis and biological evaluation of a series of novel inhibitor of Nek2/Hec1 analogues” (J Med Chem, 2009).

Activity calls are given as the source filed them. The calls are words filed in the database; no cut-off is given here.

For orientation: IC50 means the concentration that inhibits the measured activity by half. High values mean lower potency, low ones higher potency.

As to `Cc1cc(C)c(-c2csc(NC(=O)c3cnccn3)n2)c(C)c1`, the IC50 in the assay with K562 came to 5.9 µM; in the assay on HeLa [1], 5.7 µM; with MDA-MB-231, 3.2 µM; with MDA-MB-468, 4.7 µM.
For `COc1cc(C)cc(C)c1-c1csc(NC(=O)c2ccccc2)n1` the same measures were 7.3 µM, 10.6 µM, 7.2 µM and 10.7 µM.
For `COc1ccc(C(=O)Nc2nc(-c3c(C)cc(C)cc3C)cs2)c(O)c1` the same measures were 14.8 µM, 14.4 µM, 11.8 µM and 14.4 µM.
For `Cc1cc(C)c(-c2csc(N(CC(=O)O)C(=O)c3ccccc3)n2)c(C)c1` the same measures were more than 40 µM, more than 40 µM, more than 40 µM and more than 40 µM.
In the case of `COc1ccc(C(=O)Nc2nc(-c3ccc(C)cc3C)cs2)c(OC)c1`, the IC50 is more than 40 µM in the assay with K562, more than 40 µM with HeLa [1], 23.4 µM with MDA-MB-231 and more than 40 µM in the assay with MDA-MB-468.
On to `Cc1cc(C)c(-c2csc(NC(=O)c3cncn3C)n2)c(C)c1`, for which the IC50 was 10.1 µM in the assay on K562, 11.2 µM with HeLa [1], 6.8 µM in the assay with MDA-MB-231 and 10.7 µM in the assay with MDA-MB-468.
For `Cc1cc(C)c(-c2csc(N(C)C(=O)c3ccccc3)n2)c(C)c1` the same measures were 9.2 µM, 14.1 µM, 11.6 µM and 10.8 µM.
`Cc1cc(C)c(-c2csc(NC(=O)c3nccs3)n2)c(C)c1`: the IC50 with K562 was 14.5 µM; with HeLa [1], 11.2 µM; in the assay with MDA-MB-231, 4.7 µM; in the assay on MDA-MB-468, 11.8 µM.
For `Cc1ccc(-c2csc(N)n2)c(C)c1`, the IC50 with K562, in the assay with HeLa [1], with MDA-MB-231 and in the assay with MDA-MB-468 was more than 40 µM in each case.
As for `Cc1ccc(-c2csc(NC(=O)c3cnccn3)n2)c(C)c1`, the IC50 in the assay on K562, in the assay on HeLa [1], in the assay on MDA-MB-231 and in the assay with MDA-MB-468 was more than 25 µM each time.
In the case of `COc1ccc(C(=O)/N=c2\scc(-c3c(C)cc(C)cc3C)n2C)c(OC)c1`, the IC50 with K562 came out at 23.7 µM; with HeLa [1] it was 22 µM; with MDA-MB-231 it was 22.1 µM; in the assay on MDA-MB-468, 21 µM.
The corresponding values for `COc1ccc(C(=O)N(C)c2nc(-c3c(C)cc(C)cc3C)cs2)c(OC)c1` are 15.5 µM, more than 40 µM, 10.6 µM and 18.7 µM.
The corresponding values for `Cc1ccc(-c2csc(NC(=O)c3nccs3)n2)c(C)c1` are 10.1 µM, 7.4 µM, 2.9 µM and 6.2 µM.
Turning to `Cc1ccc(-c2csc(NS(=O)(=O)c3ccccc3)n2)c(C)c1`, the IC50 in the assay on K562, in the assay on HeLa [1], with MDA-MB-231 and with MDA-MB-468 was more than 40 µM throughout. Moreover, the result (in assay [2]; in the assay with HeLa [4]) was inactive. Moreover, the Activity in the assay with HeLa [3] is 2.9%.
Regarding `Cc1cc(C)c(-c2csc(NC(=O)c3ccc(O)cc3O)n2)c(C)c1`, the IC50 in the assay on K562 is more than 40 µM; in the assay with HeLa [1], more than 40 µM; with MDA-MB-231, 22.5 µM; in the assay with MDA-MB-468 it was 21.3 µM.
As to `Cc1ccc(-c2coc(NC(=O)c3ccccc3)n2)c(C)c1`, the IC50 in the assay with K562 came to 19.2 µM; in the assay with HeLa [1], 18.6 µM; in the assay with MDA-MB-231, 14.4 µM; in the assay with MDA-MB-468, 16 µM.
The corresponding values for `Cc1ccc(-c2csc(NC(=S)c3ccccc3)n2)c(C)c1` are 22.9 µM, 18.6 µM, 21.1 µM and 19.6 µM.
The corresponding values for `Cc1ccc(-c2csc(N(C)C(=O)c3ccccc3)n2)c(C)c1` are 14.8 µM, 20.2 µM, 13.5 µM and 16 µM.
For `Cc1cc(C)c(-c2csc(NC(=O)c3ccccc3)n2)c(O)c1` the same measures were 11.9 µM, 13.1 µM, 11.8 µM and more than 40 µM.
`COc1ccc(C(=O)Nc2nc(-c3c(C)cc(C)cc3C)cs2)c(OC)c1`: the IC50 with K562 amounted to 9.5 µM; with HeLa [1] it was 13.6 µM; with MDA-MB-231, 9.7 µM; in the assay on MDA-MB-468, 11.2 µM.
For `Cc1cc(C)c(-c2csc(NC(=O)c3ccccc3C(F)(F)F)n2)c(C)c1` the same measures were 7.5 µM, 10.6 µM, 5.9 µM and 4.1 µM.
Consider `Cc1cc(C)c(-c2csc(NC(=O)c3cccnc3)n2)c(C)c1`, for which the IC50 worked out at 3.9 µM with K562, 3.6 µM in the assay on HeLa [1], 3.2 µM in the assay with MDA-MB-231 and 3 µM in the assay with MDA-MB-468.
For `COc1ccccc1C(=O)Nc1nc(-c2c(C)cc(C)cc2C)cs1` the same measures were more than 40 µM, more than 40 µM, more than 40 µM and more than 40 µM.
Turning to `Cc1ccc(-c2csc(NC(=O)c3cncn3C)n2)c(C)c1`, the IC50 with K562, with HeLa [1], in the assay on MDA-MB-231 and in the assay on MDA-MB-468 was more than 25 µM each time.
In the case of `Cc1ccc(-c2csc(NC(=O)c3ccccn3)n2)c(C)c1`, the IC50 came to 13.3 µM in the assay on K562, 14.5 µM in the assay on HeLa [1], 7.5 µM with MDA-MB-231 and 6.2 µM in the assay on MDA-MB-468.
For `Cc1ccc(-c2csc(NS(=O)(=O)Cc3ccccc3)n2)c(C)c1` the same measures were more than 40 µM, more than 40 µM, more than 40 µM and more than 40 µM.
`CCOC(=O)CN(C(=O)c1ccccc1)c1nc(-c2c(C)cc(C)cc2C)cs1`: the concentration for half-maximal inhibition (IC50) turned out to be 20.2 µM with K562, 22.2 µM with HeLa [1], 15.8 µM in the assay with MDA-MB-231 and 20.2 µM in the assay with MDA-MB-468.
For `Cc1cc(C)c(-c2csc(N)n2)c(C)c1`, the IC50 in the assay with K562, in the assay with HeLa [1], with MDA-MB-231 and in the assay with MDA-MB-468 was more than 40 µM each time.
`Cc1cc(C)c(-c2csc(NC(=O)c3ccccn3)n2)c(C)c1`: the IC50 with K562 was determined as 4.9 µM; with HeLa [1], 5.2 µM; in the assay with MDA-MB-231, 4.1 µM; in the assay with MDA-MB-468, 2.3 µM.
Regarding `Cc1ccc(-c2csc(NC(=O)N3CCOCC3)n2)c(C)c1`, the IC50 was 4.2 µM in the assay on K562, 4.7 µM with HeLa [1], 5.8 µM in the assay on MDA-MB-231 and 4 µM with MDA-MB-468.
For `Cc1ccc(-c2csc(NC(=O)c3cccnc3)n2)c(C)c1` the same measures were 8.2 µM, 5.8 µM, 4.1 µM and 5.5 µM.
In the case of `Cc1ccc(-c2csc(NC(=O)c3ccncc3)n2)c(C)c1`, the IC50 in the assay with K562 worked out at 1.2 µM; in the assay on HeLa [1], 1.6 µM; in the assay on MDA-MB-231 it was 1.1 µM; in the assay on MDA-MB-468, 3.4 µM. Also, the result in assay [5] was inactive.
